Source: paper PMC12855199 (Scientific Reports, 2025)

Tests used:
C. elegans N2 strain = assay: In vitro nematocidal; design: species or system Caenorhabditis elegans
In short: (§1)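 C. elegans strains kept on NGM with E. coli. L1 obtained by bleaching and hatching eggs on unseeded NGM at 20 °C (~24 h). Thirty L1 per well, in triplicate, exposed in M9 to test compound at final 10–100,000 ng/mL with 0.5% DMSO, 72 h, 20 °C. Controls: DMSO, albendazole, ivermectin. Motility scored visually by inverted microscope; no movement = dead. EC50 by nonlinear regression; three independent replicates.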

C. elegans CB347 strain = assay: In vitro nematocidal; design: species or system Caenorhabditis elegans
In short: as §1

HepG2 cells = assay: MTT cytotoxicity testing on HepG2; type: cell-based, human; details: HepG2, 24 h exposure, MTT; mean ± S.E.
In short: (§2)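 Cells seeded at 20,000/well in MEM with 10% FBS, grown 24 h at 37 °C under 5% CO₂. Medium then replaced by test compound at final 10–100,000 ng/mL in MEM with 0.5% DMSO, 24 h. MTT added for 4 h; formazan dissolved in 4 mM HCl/0.1% NP-40 in isopropanol. Absorbance read at 590 nm, reference 620 nm. Viability relative to untreated; CC50 by nonlinear regression; three independent replicates.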

Caco-2 cells = assay: MTT cytotoxicity testing on Caco-2; type: cell-based, human; details: Caco-2, 24 h exposure, MTT; mean ± S.E.
In short: as §2

[1] = tested on: T. spiralis muscle-stage larvae (L1); assay: In vitro nematocidal; design: species or system Trichinella spiralis
In short: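 Female ICR mice (8 weeks old) were infected orally with 100 larvae. Muscle larvae were recovered at day 60 by 0.7% pepsin/0.7% HCl digestion and kept in RPMI with 10% FCS and penicillin/streptomycin. Thirty larvae per well, in triplicate, with test compound at final 10–100,000 ng/mL and 0.5% DMSO, 72 h, 37 °C. Controls: DMSO, albendazole, ivermectin. EC50 by nonlinear regression; three independent replicates.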

C. elegans JD608 strain = assay: In vitro nematocidal; details: Caenorhabditis elegans, 72 h
In short: as §1

[2] = MTT cytotoxicity testing on HepG2; type: cell-based, human; details: human, HepG2 cells
In short: as §2

[3] = MTT cytotoxicity testing on Caco-2; type: cell-based, human; details: human, Caco-2 cells
In short: as §2

[4] = tested on: T. spiralis muscle larvae; design: species or system Trichinella spiralis
In short: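 Muscle larvae were exposed to one concentration of test compound or to 0.5% DMSO. Extraction: cold methanol twice, then water, with freeze–thaw cycles and centrifugation at 4 °C; pooled extracts dried. Separation on C18 at 40 °C, 0.3 mL/min, formic acid water/acetonitrile gradient. Q-TOF ESI±, IDA with survey scan m/z 100–1000; pooled QCs. Processed in MS-DIAL and MetaboAnalyst; 3 biological × 2 technical replicates.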

[5] = no reference given; cited from earlier work
[6] = T. spiralis metabolite, quercetin at EC50 vs DMSO
[7] = T. spiralis, quercetin at EC50 vs DMSO control

**Q.** Which results are given for `CC[C@H](C)[C@H]1O[C@]2(CC[C@@H]1C)C[C@@H]1C[C@@H](C/C=C(\C)[C@@H](O[C@H]3C[C@H](OC)[C@@H](O[C@H]4C[C@H](OC)[C@@H](O)[C@H](C)O4)[C@H](C)O3)[C@@H](C)/C=C/C=C3\CO[C@@H]4[C@H](O)C(C)=C[C@@H](C(=O)O1)[C@]34O)O2` [IVM, ivermectin, reference compound]?
**A.** EC50 (C. elegans N2 strain; C. elegans N2 (wild type), L1, 72 h at 20 °C, motility, mean ± S.E.): 17.7 ± 1.85 µM; EC50 (C. elegans CB347 strain; C. elegans CB347 (albendazole-resistant), L1, 72 h at 20 °C, motility, mean ± S.E.): 15.4 ± 6.07 µM; CC50 (HepG2 cells): 14.9 ± 1.39 µM; CC50 (Caco-2 cells): 20 ± 5.28 µM; EC50 ([1]; T. spiralis muscle-stage larvae, 72 h at 37 °C, motility, mean ± S.E.): 107 ± 7.89 µM

**Q.** What does the source list for `COc1ccc([C@@H]2CC(=O)c3c(O)cc(O)cc3O2)cc1O` [Hesperetin, hesperetin]?
**A.** EC50 (C. elegans N2 strain; Caenorhabditis elegans, 72 h): 283 ± 23.9 µM; EC50 (C. elegans CB347 strain; Caenorhabditis elegans, 72 h): > 1000 µM; EC50 (C. elegans JD608 strain): 51.7 ± 2.92 µM; CC50 at 24 h [2]: > 1000 µM; CC50 at 24 h [3]: 56.3 ± 6.18 µM

**Q.** With `O=c1cc(-c2ccc(O)cc2)oc2cc(O)cc(O)c12` [Apigenin, apigenin] as the molecule, how does the EC50 (C. elegans N2 strain; Caenorhabditis elegans, 72 h) read?
**A.** Its EC50 is 218 ± 11.2 µM.

**Q.** What about the EC50 (C. elegans CB347 strain; Caenorhabditis elegans, 72 h) of the same molecule?
**A.** Its EC50 is 55.8 ± 4.89 µM.

**Q.** And the EC50 (C. elegans JD608 strain)?
**A.** The EC50 was 51.3 ± 1.46 µM.

**Q.** What about the CC50 at 24 h [2] of the same molecule?
**A.** Its CC50 at 24 h is 53.3 ± 4.52 µM.

**Q.** And the CC50 at 24 h [3]?
**A.** The CC50 at 24 h was over 1000 µM.

**Q.** What about the EC50 ([1]; Trichinella spiralis, 72 h) of the same molecule?
**A.** The EC50 was over 1000 µM.

**Q.** Which EC50 (C. elegans N2 strain; Caenorhabditis elegans, 72 h) does the source give for `COc1ccc(-c2cc(=O)c3c(OC)c(OC)c(OC)c(OC)c3o2)cc1` [Tangeretin, tangeretin] here?
**A.** Its EC50 is over 1000 µM.

**Q.** What about the EC50 (C. elegans CB347 strain; Caenorhabditis elegans, 72 h) of the same molecule?
**A.** The EC50 was over 1000 µM.

**Q.** What about the EC50 (C. elegans JD608 strain) of the same molecule?
**A.** Its EC50 is 43.1 ± 11.2 µM.

**Q.** And the CC50 at 24 h [2]?
**A.** The CC50 at 24 h was 251 ± 35 µM.

**Q.** And the CC50 at 24 h [3]?
**A.** Its CC50 at 24 h is 531 ± 70.3 µM.

**Q.** With `CCCSc1ccc2nc(NC(=O)OC)[nH]c2c1` [ABZ, albendazole, reference compound] as the molecule, how does the EC50 (C. elegans N2 strain; Caenorhabditis elegans, 72 h) read?
**A.** The EC50 was 672 ± 73 µM.

**Q.** What about the EC50 (C. elegans CB347 strain; Caenorhabditis elegans, 72 h) of the same molecule?
**A.** The EC50 was over 1000 µM.

**Q.** What about the EC50 (C. elegans JD608 strain) of the same molecule?
**A.** The EC50 was 788 ± 22.6 µM.

**Q.** And the CC50 at 24 h [2]?
**A.** The CC50 at 24 h was over 1000 µM.

**Q.** What about the CC50 at 24 h [3] of the same molecule?
**A.** The CC50 at 24 h was over 1000 µM.

**Q.** And the EC50 ([1]; Trichinella spiralis, 72 h)?
**A.** Its EC50 is 129 ± 34.1 µM.

**Q.** For `C[C@@H]1O[C@@H](O[C@H]2[C@H](Oc3cc(O)c4c(c3)O[C@H](c3ccc(O)cc3)CC4=O)O[C@H](CO)[C@@H](O)[C@@H]2O)[C@H](O)[C@H](O)[C@H]1O` [Naringin, naringin], which EC50 (C. elegans N2 strain; Caenorhabditis elegans, 72 h) is on record?
**A.** The EC50 was over 1000 µM.

**Q.** What about the EC50 (C. elegans CB347 strain; Caenorhabditis elegans, 72 h) of the same molecule?
**A.** Its EC50 is over 1000 µM.

**Q.** What about the EC50 (C. elegans JD608 strain) of the same molecule?
**A.** Its EC50 is over 1000 µM.

**Q.** What about the CC50 at 24 h [2] of the same molecule?
**A.** The CC50 at 24 h was over 1000 µM.

**Q.** What about the CC50 at 24 h [3] of the same molecule?
**A.** Its CC50 at 24 h is 249 ± 65.3 µM.

**Q.** With `O=c1c(O)c(-c2ccc(O)c(O)c2)oc2cc(O)cc(O)c12` [Quercetin, quercetin] as the molecule, how does the EC50 (C. elegans N2 strain; Caenorhabditis elegans, 72 h) read?
**A.** Its EC50 is 80.5 ± 20.3 µM.

**Q.** And the EC50 (C. elegans CB347 strain; Caenorhabditis elegans, 72 h)?
**A.** Its EC50 is 76.2 ± 7.4 µM.

**Q.** What about the EC50 (C. elegans JD608 strain) of the same molecule?
**A.** Its EC50 is 45.3 ± 4.92 µM.

**Q.** And the CC50 at 24 h [2]?
**A.** The CC50 at 24 h was over 1000 µM.

**Q.** And the CC50 at 24 h [3]?
**A.** Its CC50 at 24 h is over 1000 µM.

**Q.** What about the EC50 ([1]; Trichinella spiralis, 72 h) of the same molecule?
**A.** The EC50 was 147 ± 28.2 µM.

**Q.** What about the “Log2 (FC) 1-Heptadecanoyl-sn-glycero-3-phosphocholine” value [4, 6] of the same molecule?
**A.** Its value is -1.6835.

**Q.** And the “Log2 (FC) 3-Phosphoglyceric Acid” value [4, 6]?
**A.** Its value is -1.0514.

**Q.** And the “Log2 (FC) 7alpha-Hydroxy-4-cholesten-3-one” value [4, 6]?
**A.** Its value is 2.1364.

**Q.** And the “Log2 (FC) Arachidonic acid” value [4, 6]?
**A.** The value was -1.1472.

**Q.** What about the “Log2 (FC) Coenzyme q6” value [4, 6] of the same molecule?
**A.** The value was 1.8385.

**Q.** What about the “Log2 (FC) Deoxyguanosine” value [4, 6] of the same molecule?
**A.** Its value is -2.4539.

**Q.** And the “Log2 (FC) Inosine” value [4, 6]?
**A.** Its value is -2.6373.

**Q.** And the “Log2 (FC) LacCer(d18:1/16:0)” value [4, 6]?
**A.** Its value is 2.6728.

**Q.** And the “Log2 (FC) Lignoceric acid” value [4, 6]?
**A.** The value was 4.0956.

**Q.** What about the “Log2 (FC) Linoleic acid” value [4, 6] of the same molecule?
**A.** The value was 2.1922.

**Q.** And the “Log2 (FC) Linolenic acid” value [4, 6]?
**A.** Its value is 2.7081.

**Q.** What about the “Log2 (FC) LysoPC(0:0/18:0)” value [4, 6] of the same molecule?
**A.** The value was -1.4886.

**Q.** What about the “Log2 (FC) LysoPE(0:0/16:0)” value [4, 6] of the same molecule?
**A.** Its value is -1.8636.

**Q.** What about the “Log2 (FC) LysoPE(0:0/18:2(9Z,12Z))” value [4, 6] of the same molecule?
**A.** Its value is -1.4991.

**Q.** And the “Log2 (FC) Menaquinone 4” value [4, 6]?
**A.** The value was 2.2163.

**Q.** And the “Log2 (FC) N-Acetyl-D-Galactosamine” value [4, 6]?
**A.** Its value is 4.5233.

**Q.** What about the “Log2 (FC) PC(P-18:1(9Z)/P-16:0)” value [4, 6] of the same molecule?
**A.** Its value is 2.1307.

**Q.** And the “Log2 (FC) Phosphatidylethanolamine” value [4, 6]?
**A.** Its value is -1.0876.

**Q.** And the “Log2 (FC) Tetradecanoylcarnitine” value [4, 6]?
**A.** Its value is -2.0664.

**Q.** What about the “Log2 (FC) Vitamin K1” value [4, 6] of the same molecule?
**A.** Its value is 1.8127.

**Q.** And the Down-regulated features [4, 7]?
**A.** Its Down-regulated features is 68.

**Q.** What about the Up-regulated features [4, 7] of the same molecule?
**A.** Its Up-regulated features is “Around 204”.

**Q.** What about the Oral bioavailability [5] of the same molecule?
**A.** Its Oral bioavailability is under 5%.
